Test results taken from publication PMC7833734 (Oncoimmunology, 2021).

What was measured:
[1] = tested on: naive CD8+ T cells derived from HD-PBMCs; assay type: cell-based, human; details: for CD8+ T-cell induction by AKF9 variants, in words: seven HD-PBMCs, cocktail of AKF9 variants along with the WT, tetramer staining; for immunogenicity (CD8+ T-cell induction), in words: six HD-PBMCs, cocktail of four natural HLA-A24 neoantigens
HLA-A24 on T2-A24 cells = assay: Peptide-HLA class I stability assay; assay type: binding, human; details: peptide 0.3 to 3 µM
Outline: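 TAP-deficient T2-A24 cells were pre-cultured overnight at 25°C. Cells were pulsed with mutant or WT peptide (0.3–3 µM) for 1 h at 25°C, then 3 h at 37°C. Surface HLA-A24 was stained with anti-HLA-A24 (C7709A2) and goat anti-mouse IgG-FITC, then read by flow cytometry. ΔMFI = MFI with peptide minus MFI without. Known HLA-A24 binder and non-binder peptides were controls. Comparison at 1 µM, SEM (n = 3), two-tailed t-test.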

[2] = tested on: neoantigen-reactive CD8+ T-cell clones; assay: IFNγ ELISpot assay of neoantigen-reactive CD8+ T-cell clones; assay type: cell-based, human; details: T2-A24 pulsed with 20 µM peptide, 24 h 37°C
Outline: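 Clones came from single tetramer-positive CD8+ cells sorted and expanded with irradiated allogeneic feeders, 5 μg/mL PHA and 100 IU/mL IL-2. T2-A24 cells were pre-incubated with 20 µM mutant or WT peptide for 2 h at 25°C. Spots were detected with 2 µg/mL biotinylated anti-IFNγ, streptavidin-HRP and AEC substrate.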

Sequence	CD8+ T-cell induction by AKF9 variants, in words [1]	immunogenicity (CD8+ T-cell induction), in words [1]	also measured
AYLEAIHDF [ADF9]	increased the frequency		
AYLEAIHHF [AHF9]	increased the frequency		
AYLEAIHKF [AKF9]	increased the frequency	immunogenic	effect of the mutation on pHLA I stability versus wild-type peptide (HLA-A24 on T2-A24 cells): unaltered; number of HDs with CD8+ T-cell response ([1]; of six HD-PBMCs, response = ≥ 4-fold increase with ≥ 0.1% tetramer+ CD8+ cells): three
AYLEAIHNF [ANF9]			recognition by ADF9-reactive CD8+ T-cell clones (D1-D5), IFNγ ELISpot [2]: three of the five clones
AYLEAIHYF [AYF9]	increased the frequency		
HYAALRELI [HI9]		failed to induce T-cell responses	
TLPEEFHEF [TEF9]		immunogenic	effect of the mutation on pHLA I stability versus wild-type peptide (HLA-A24 on T2-A24 cells): increased
VYVAKLHDI [VYI9]		failed to induce T-cell responses	
